From ChEMBL document CHEMBL1155280, “New arylthioindoles and related bioisosteres at the sulfur bridging group. 4. Synthesis, tubulin polymerization, cell growth inhibition, and molecular modeling studies” (J Med Chem, 2009)
Blank lines part the entries; values can stand above or below the compound they belong to. The source made the active and inactive calls. The rule behind the calls is not given here.

How the values were obtained:
[1] = Inhibition of tubulin polymerization after 20 mins by spectrophotometry
Outline: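 Tubulin 10 μM in 0.8 M monosodium glutamate, pH 6.6, preincubated 15 min at 30 °C with varying drug, chilled on ice. GTP added to 0.4 mM, turbidity at 350 nm followed 20 min at 30 °C. Extent of assembly measured; IC50 ± SD.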

MCF7 [2] = experiment: Growth inhibition of human MCF7 cells after 48 hrs by sulforhodamine B assay; format: functional, cell-based; settings: MCF7, 48 h
Bos taurus = species: Bos taurus; experiment: Inhibition of [3H]colchicine binding to bovine tubulin at 5 uM after 10 mins by DEAE-cellulose filter method
U-937 [3] = experiment: Cytotoxicity against human U937 cells after 48 hrs by MTT assay; format: functional, cell-based; settings: for IC50: U-937, 48 h
Outline: (§1)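 MTT assay. Seeded 10^5 cells/well, compound added after 24 h at 10, 30, 50, 100, 150, 200 nM for 24 or 48 h. MTT 1 mg/mL, 2 h at 37 °C in dark, formazan dissolved in DMSO, read at 550 nm. Triplicate; 0.5% DMSO control.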

M14 [4] = experiment: Cytotoxicity against human M14 cells at 10 to 200 nM by MTT assay; format: functional, cell-based; settings: TDE = time-dependent effect; outline: as §1
HeLa [5] = experiment: Antiproliferative activity against human HeLa cells assessed as cell proliferation at 1 uM after 24 hrs by MTT assay relative to control; format: functional; settings: read-out: Activity
Outline: (§2)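 HeLa and HCT116/chr3 cells grown at 37 °C, 5% CO2 in D-MEM with 10% fetal calf serum (HCT116/chr3 medium plus 500 μg/mL G418). Seeded 1 × 10^3 cells/well, treated 24 h later for 24 h from 10 mM DMSO stock; 1% DMSO solvent control. Quadruplicate, repeated three times; given as % of control ± SD.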

HUVEC = experiment: Growth inhibition of HUVEC; format: cell-based; settings: Homo sapiens
Outline: (§3)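 Human aortic smooth muscle, PtK2 kidney epithelial, rat A10 aortic smooth muscle and HUVEC lines grown as the supplier recommends, under 5% CO2.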

[6] = Growth inhibition of Potorous tridactylus PtK2 cells; format: cell-based; outline: as §3
U-937 [7] = experiment: Cytotoxicity against human U937 cells at 10 to 200 nM by MTT assay; format: functional, cell-based; settings: TDE = time-dependent effect; outline: as §1
Homo sapiens = species: Homo sapiens; experiment: Selectivity index, ratio of IC50 for HSMC to IC50 for human MCF7
Outline: (§4)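 Selectivity index: IC50 in the named nontransformed line divided by IC50 in MCF-7 cells.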

MCF7 [8] = experiment: Selectivity index, ratio of IC50 for rat A10 cells to IC50 for human MCF7 cells; format: functional; outline: as §4
[9] = Growth inhibition of mouse J774.1 cells at 300 nM after 48 hrs by MTT assay relative to control; format: cell-based; settings: read-out: GI
M14 [10] = experiment: Cytotoxicity against human M14 cells after 48 hrs by MTT assay; format: functional, cell-based; settings: for IC50: M14, 48 h; outline: as §1
[11] = Growth inhibition of HSMC; format: cell-based; settings: Homo sapiens; outline: as §3
HeLa [12] = experiment: Antiproliferative activity against human HeLa cells assessed as cell proliferation at 0.5 uM after 24 hrs by MTT assay relative to control; format: functional; settings: read-out: Activity; outline: as §2
HEK293 [13] = experiment: Cytotoxicity against HEK293 cells assessed as effect on cell morphology at 300 nM after 48 hrs by time-lapse microscopy; format: cell-based; settings: human, hek293, 48 h, 0.3 µM
Outline: (§5)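 Morphology of HEK and M14 cells followed by time-lapse microscopy in 96-well plates at 37 °C, 5% CO2, with images captured every hour over 48 h.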

MCF7 [14] = experiment: Selectivity index, ratio of IC50 for HUVEC to IC50 for human MCF7 cells; outline: as §4
M14 [15] = experiment: Cytotoxicity against human M14 cells assessed as effect on cell morphology at 300 nM after 48 hrs by time-lapse microscopy; format: functional, cell-based; outline: as §5
HEK293 [16] = experiment: Cytotoxicity against HEK293 cells after 48 hrs by MTT assay; format: cell-based, Homo sapiens; settings: for IC50: Homo sapiens, HEK293, 48 h; for Activity: human, hek293, 48 h; outline: as §1
MCF7 [17] = experiment: Selectivity index, ratio of IC50 for Potorous tridactylus PtK2 cells to IC50 for human MCF7 cells; format: functional; outline: as §4
HEK293 [18] = experiment: Cytotoxicity against HEK293 cells at 10 to 200 nM by MTT assay; format: cell-based; settings: human, hek293, 0.2 µM; TDE = time-dependent effect; outline: as §1
HCT-116 [19] = experiment: Antiproliferative activity against human HCT116 cells expressing mismatch repair gene MLH1 complemented with chromosome 3 assessed as cell proliferation at 1 uM after 24 hrs by MTT assay relative to control; format: functional; settings: HCT-116, 24 h, read-out: Activity; outline: as §2
A10 = experiment: Growth inhibition of rat A10 cells; format: cell-based; outline: as §3
HCT-116 [20] = experiment: Antiproliferative activity against human HCT116 cells expressing mismatch repair gene MLH1 complemented with chromosome 3 assessed as cell proliferation at 0.5 uM after 24 hrs by MTT assay relative to control; format: functional; settings: HCT-116, 24 h, read-out: Activity; outline: as §2

IC50 [1]: > 40000 nM
Structure (SMILES): CCOC(=O)c1cn(Cc2cc(OC)c(OC)c(OC)c2)cn1

IC50 [1]: > 40000 nM
Structure (SMILES): CCOC(=O)c1[nH]c2ccc(Cl)cc2c1C(=O)C(=O)c1cc(OC)c(OC)c(OC)c1

IC50 [1]: > 40000 nM
Structure (SMILES): COC(=O)c1[nH]c2ccc(OC)cc2c1S(=O)c1cc(OC)c(OC)c(OC)c1 (centres undefined)

IC50 [1]: > 40000 nM
Structure (SMILES): CCOC(=O)c1c(CC)c(CC)c(C)n1Cc1cc(OC)c(OC)c(OC)c1

IC50 [1]: 1400 nM
IC50 (MCF7 [2]): 110 nM
inhibition (Bos taurus): 49%
Structure (SMILES): CCOC(=O)c1[nH]c2ccc(Cl)cc2c1C(=O)c1cc(OC)c(OC)c(OC)c1

IC50 [1]: 670 nM
IC50 (MCF7 [2]): 17 nM
inhibition (Bos taurus): 78%
Structure (SMILES): COC(=O)c1[nH]c2ccc(OC)cc2c1C(=O)c1cc(OC)c(OC)c(OC)c1
Activity (U-937 [3]): Dose-dependent effect
IC50 (U-937 [3]): 155 nM
Activity (M14 [4]): tde
growth at 1 µM (HeLa [5]): 54%
IC50 (HUVEC): 110 nM
IC50 [6]: 190 nM
Activity (U-937 [7]): tde
Ratio IC50 (Homo sapiens): 2.1
Ratio IC50 (MCF7 [8]): 5.6
inhibition at 48 h, 0.3 µM [9]: 20%
Activity (M14 [10]): Dose-dependent effect
IC50 (M14 [10]): 100 nM
IC50 [11]: 35 nM
growth at 0.5 µM (HeLa [12]): 55%
Activity (HEK293 [13]): Toxic
Ratio IC50 (MCF7 [14]): 6.5
Activity (M14 [15]): Active
IC50 (HEK293 [16]): 140 nM
Activity (HEK293 [16]): Dose-dependent effect
Ratio IC50 (MCF7 [17]): 11
Activity (HEK293 [18]): tde
growth at 1 µM (HCT-116 [19]): 55%
IC50 (A10): 95 nM
growth at 0.5 µM (HCT-116 [20]): 57%

IC50 [1]: 28000 nM
Structure (SMILES): COc1cc(Cc2c[nH]c3ccccc23)cc(OC)c1OC

IC50 [1]: > 40000 nM
Structure (SMILES): COC(=O)c1[nH]c2ccc(OC)cc2c1S(=O)(=O)c1cc(OC)c(OC)c(OC)c1

IC50 [1]: > 40000 nM
Structure (SMILES): CCOC(=O)c1cccn1Cc1cc(OC)c(OC)c(OC)c1

IC50 [1]: 2600 nM
inhibition (Bos taurus): 68%
Structure (SMILES): COc1cc(Sc2c[nH]c3ccccc23)cc(OC)c1OC

IC50 [1]: > 40000 nM
Structure (SMILES): CCOC(=O)c1[nH]c2ccc(OC)cc2c1C(O)c1cc(OC)c(OC)c(OC)c1 (centres undefined)

Continued, compound first:

Structure (SMILES): COC(=O)c1[nH]c2ccccc2c1C(=O)c1cc(OC)c(OC)c(OC)c1
IC50 [1]: 2700 nM
IC50 (MCF7 [2]): 33 nM
inhibition (Bos taurus): 49%

Structure (SMILES): COC(=O)c1[nH]c2ccccc2c1Sc1cc(OC)c(OC)c(OC)c1
IC50 [1]: 2900 nM
inhibition (Bos taurus): 74%

Structure (SMILES): COC(=O)c1[nH]c2ccc(Cl)cc2c1Cc1cc(OC)c(OC)c(OC)c1
IC50 [1]: 1700 nM
IC50 (MCF7 [2]): 87 nM
inhibition (Bos taurus): 49%

Structure (SMILES): COc1ccc2[nH]cc(Sc3cc(OC)c(OC)c(OC)c3)c2c1
IC50 [1]: 4100 nM
IC50 (MCF7 [2]): 22 nM
inhibition (Bos taurus): 61%

Structure (SMILES): COC(=O)c1[nH]c2ccc(OC)cc2c1Cc1cc(OC)c(OC)c(OC)c1
IC50 [1]: 1400 nM
Activity (U-937 [3]): Dose-dependent effect
IC50 (U-937 [3]): 189 nM
Activity (M14 [4]): tde
IC50 (MCF7 [2]): 33 nM
growth at 1 µM (HeLa [5]): 51%
IC50 (HUVEC): 170 nM
IC50 [6]: 190 nM
Activity (U-937 [7]): tde
Ratio IC50 (Homo sapiens): 2.1
Ratio IC50 (MCF7 [8]): 3.9
inhibition at 48 h, 0.3 µM [9]: 20%
Activity (M14 [10]): Dose-dependent effect
IC50 (M14 [10]): 137 nM
IC50 [11]: 70 nM
growth at 0.5 µM (HeLa [12]): 52%
Activity (HEK293 [13]): Toxic
Ratio IC50 (MCF7 [14]): 5.2
Activity (M14 [15]): Active
IC50 (HEK293 [16]): 181 nM
Activity (HEK293 [16]): Dose-dependent effect
Ratio IC50 (MCF7 [17]): 5.8
Activity (HEK293 [18]): tde
growth at 1 µM (HCT-116 [19]): 69%
IC50 (A10): 130 nM
inhibition (Bos taurus): 59%
growth at 0.5 µM (HCT-116 [20]): 69%

Structure (SMILES): CCOC(=O)c1[nH]c2ccc(Cl)cc2c1CCc1cc(OC)c(OC)c(OC)c1
IC50 [1]: > 40000 nM

Structure (SMILES): CCOC(=O)c1[nH]c2ccccc2c1C(=O)c1cc(OC)c(OC)c(OC)c1
IC50 [1]: 2600 nM
IC50 (MCF7 [2]): 80 nM
inhibition (Bos taurus): 51%

Structure (SMILES): CCOC(=O)c1[nH]c2ccc(Cl)cc2c1C(=O)Cc1cc(OC)c(OC)c(OC)c1
IC50 [1]: > 40000 nM

Structure (SMILES): CCOC(=O)c1[nH]c2ccccc2c1Cc1cc(OC)c(OC)c(OC)c1
IC50 [1]: 5400 nM
